This note sets out measurements from ChEMBL document CHEMBL4732257, “The optimization and characterization of functionalized sulfonamides derived from sulfaphenazole against Mycobacterium tuberculosis with reduced CYP 2C9 inhibition” (Bioorg Med Chem Lett, 2021).

Each structure is given as a SMILES string. ≈ marks a conversion by molar mass, not a printed value.

Data set [1] has as its system Mycobacterium tuberculosis. Put plainly: Antimycobacterial activity against Mycobacterium tuberculosis H37Rv assessed as bacterial growth inhibition. In kind it is functional.
Data set [2] has as its target CYP2C9 (Homo sapiens, UniProt P11712). In words: Inhibition of CYP2C9 (unknown origin) at 0.5 uM relative to control. It is filed as ADME.
The target of data set [3] is Cytochrome P450 2C9 (Homo sapiens, UniProt P11712). In words: Inhibition of CYP2C9 (unknown origin). It is filed as ADME.
Data set [4] relates to Vero. Put plainly: Cytotoxicity against African green monkey Vero cells assessed as reduction in cell viability. It is filed as cell-based. As to conditions: Chlorocebus sabaeus. An outline of the steps:
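Vero cells exposed to the compounds; IC50 taken as the concentration inhibiting 50% of cell growth relative to an untreated control.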

CYP2C9, sequence (P11712 whole entry): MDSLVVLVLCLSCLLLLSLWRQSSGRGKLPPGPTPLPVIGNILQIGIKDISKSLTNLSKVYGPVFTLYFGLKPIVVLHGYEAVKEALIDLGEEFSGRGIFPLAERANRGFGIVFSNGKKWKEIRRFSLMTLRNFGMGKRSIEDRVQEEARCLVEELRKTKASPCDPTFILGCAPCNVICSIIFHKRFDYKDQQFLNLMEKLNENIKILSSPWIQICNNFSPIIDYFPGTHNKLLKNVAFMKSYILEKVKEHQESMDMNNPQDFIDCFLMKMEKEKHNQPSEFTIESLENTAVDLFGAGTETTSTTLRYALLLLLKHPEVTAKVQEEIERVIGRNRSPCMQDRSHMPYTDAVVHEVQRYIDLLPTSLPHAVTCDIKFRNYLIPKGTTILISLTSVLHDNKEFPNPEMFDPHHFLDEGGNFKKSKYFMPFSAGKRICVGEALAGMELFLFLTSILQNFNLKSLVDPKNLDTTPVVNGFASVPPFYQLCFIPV
Cytochrome P450 2C9, sequence (P11712 whole entry): as above

On to `Nc1ccc(S(=O)(=O)Nc2nc3ccccc3o2)cc1`, for which the MIC90 in data set [1] is greater than 32 µg/mL.

In the case of `CN(c1ccnn1-c1ccccc1)S(=O)(=O)c1ccc(N)cc1`, in data set [1], the MIC90 was greater than 32 µg/mL.

Regarding `Cc1ccc(-c2ccc(-n3nccc3NS(=O)(=O)c3ccc(N)cc3)cc2)cc1`, in data set [1], the MIC90 was found to be 31 µg/mL (≈ 76.7 µM). The compound further gave an inhibition at 0.5 µM in data set [2] of 2.2%.

For the compound `Nc1ccc(S(=O)(=O)Nc2ccc3cnn(-c4ccccc4)c3c2)cc1`, the MIC90 in data set [1] was greater than 32 µg/mL.

Turning to `Nc1ccc(S(=O)(=O)Nc2nc3ccccc3s2)cc1`, the MIC90 in data set [1] turned out to be 14.3 µg/mL (≈ 46.7 µM). For the same compound, in data set [2], testing at 0.5 µM gave an inhibition of 4.8%.

Consider `Nc1ccc(S(=O)(=O)Nc2ccnn2-c2ccc([N+](=O)[O-])cc2)cc1`, for which the MIC90 in data set [1] turned out to be 10.3 µg/mL (≈ 28.7 µM).

`Nc1ccc(S(=O)(=O)Nc2cc(-c3ccccc3)nn2-c2ccccc2)cc1`: in data set [1], the MIC90 is greater than 32 µg/mL.

With `Nc1ccc(S(=O)(=O)Nc2ccc3scnc3c2)cc1`, the MIC90 in data set [1] is greater than 32 µg/mL.

Regarding `CNc1ccc(S(=O)(=O)Nc2ccnn2-c2ccccc2)cc1`, the MIC90 in data set [1] is greater than 32 µg/mL.

As for `CC(C)(C)c1cc(NS(=O)(=O)c2ccc(N)cc2)n(-c2ccccc2)n1`, the MIC90 in data set [1] was greater than 32 µg/mL.

Turning to `Cc1ccc(C)c(-n2nccc2NS(=O)(=O)c2ccc(N)cc2)c1`, in data set [1], the MIC90 is greater than 32 µg/mL.

Regarding `Nc1ccc(S(=O)(=O)Nc2ccnn2-c2ccc(C(F)(F)F)cc2)cc1`, the MIC90 in data set [1] is greater than 32 µg/mL.

With `O=C(c1ccc(S(=O)(=O)Nc2ccnn2-c2ccccc2)cc1)N1CCNCC1`, in data set [1], the MIC90 was greater than 32 µg/mL.

Take `Nc1ccc(S(=O)(=O)Nc2nc3ccc(-c4ccccc4)cc3s2)cc1`: the MIC90 in data set [1] is greater than 32 µg/mL.

As for `Nc1ccc(S(=O)(=O)Nc2ccnn2-c2ccc(-c3ccccc3)cc2)cc1`, the MIC90 in data set [1] was greater than 32 µg/mL.

As to `O=C(c1ccc(S(=O)(=O)Nc2ccnn2-c2ccccc2)cc1)N1CCCCC1`, the MIC90 in data set [1] was 30.1 µg/mL (≈ 73.4 µM). The compound also gave an inhibition at 0.5 µM in data set [2] of 0.2%.

With `COc1ccc(-c2ccc(-n3nccc3NS(=O)(=O)c3ccc(N)cc3)cc2)cc1`, the MIC90 in data set [1] is greater than 32 µg/mL.

`COc1ccc(-c2ccc3nc(NS(=O)(=O)c4ccc(N)cc4)sc3c2)cc1`: the MIC90 in data set [1] was greater than 32 µg/mL.

Regarding `O=S(=O)(Nc1ccnn1-c1ccccc1)c1ccc(N2CCCCC2)cc1`, the MIC90 in data set [1] is greater than 32 µg/mL.

Turning to `CC(=O)Nc1ccc(S(=O)(=O)Nc2ccnn2-c2ccccc2)cc1`, in data set [1], the MIC90 was greater than 32 µg/mL.

As for `Nc1ccc(S(=O)(=O)Nc2ccnn2Cc2ccccc2)cc1`, in data set [1], the MIC90 was greater than 32 µg/mL.

For `Nc1ccc(S(=O)(=O)Nc2ccnn2-c2ccccc2)cc1F`, in data set [1], the MIC90 is greater than 32 µg/mL.

`Cc1cccc(-n2nccc2NS(=O)(=O)c2ccc(N)cc2)c1`: in data set [1], the MIC90 was 12.2 µg/mL (≈ 37.2 µM).

Turning to `Nc1cccc(S(=O)(=O)Nc2ccnn2-c2ccccc2)c1`, in data set [1], the MIC90 is greater than 32 µg/mL.

`Nc1ccc(S(=O)(=O)Nc2ccnn2C2CCCCC2)cc1`: the MIC90 in data set [1] was greater than 32 µg/mL.

For `COc1ccc(-n2nccc2NS(=O)(=O)c2ccc(N)cc2)cc1`, in data set [1], the MIC90 was determined as 5.69 µg/mL (≈ 16.5 µM). In addition, the values for the half-inhibitory concentration (IC50) in data set [3] and in data set [4] were 11.5 µM and greater than 64 µg/mL, respectively. Further, in data set [2], testing at 0.5 µM gave an inhibition of 9.1%.

Take `Nc1ccc(S(=O)(=O)Nc2ccnn2-c2ccc(F)cc2)cc1`: the MIC90 in data set [1] stood at 6.88 µg/mL (≈ 20.7 µM). In addition, the inhibition at 0.5 µM in data set [2] turned out to be 45.7%. Besides, the 50% inhibitory concentration (IC50) in data set [4] was greater than 64 µg/mL.

In the case of `O=C(c1ccc(S(=O)(=O)Nc2ccnn2-c2ccccc2)cc1)N1CCSCC1`, in data set [1], the MIC90 is greater than 32 µg/mL.

For the compound `COc1cc(N)ccc1S(=O)(=O)Nc1ccnn1-c1ccccc1`, the MIC90 in data set [1] was greater than 32 µg/mL.

Consider `Nc1ccc(S(=O)(=O)Nc2ccnn2-c2cccc(F)c2)cc1`, for which, in data set [1], the MIC90 came to 7.93 µg/mL (≈ 23.9 µM).

`Nc1ccc(-c2ccc(S(=O)(=O)Nc3ccnn3-c3ccccc3)cc2)cc1`: the MIC90 in data set [1] was greater than 32 µg/mL.

On to `CCc1cc(NS(=O)(=O)c2ccc(N)cc2)n(-c2ccccc2)n1`, for which the MIC90 in data set [1] was greater than 32 µg/mL.

For `Nc1ccc(S(=O)(=O)Nc2sccc2-c2ccccc2)cc1`, the MIC90 in data set [1] was greater than 32 µg/mL.

`Cc1ccc(-n2nccc2NS(=O)(=O)c2ccc(N)cc2)cc1`: the MIC90 in data set [1] is 7.33 µg/mL (≈ 22.3 µM). 0.5 µM produced 52.3% inhibition in data set [2]. For the same compound, the IC50 in data set [4] was greater than 64 µg/mL.

With `Nc1ccc(S(=O)(=O)Nc2ccnn2-c2ccc(Br)cc2)cc1`, the MIC90 in data set [1] was 14.5 µg/mL (≈ 37 µM).

With `Nc1ccc(S(=O)(=O)Nc2ccnn2C2CCCC2)cc1`, in data set [1], the MIC90 is greater than 32 µg/mL.

Regarding `NNC(=O)c1ccncc1` [ISONIAZID], the MIC90 in data set [1] was 0.02 µg/mL (≈ 0.146 µM).

In the case of `Nc1ccc(S(=O)(=O)Nc2ccnn2-c2ccccc2)cc1` [SULFAPHENAZOLE], in data set [1], the MIC90 came to 5.51 µg/mL (≈ 17.5 µM). This compound gave an inhibition at 0.5 µM in data set [2] of 48.3%. Further, in data set [4], the IC50 was greater than 64 µg/mL.

Turning to `Cc1cc(NS(=O)(=O)c2ccc(N)cc2)n(-c2ccccc2)n1` [SULFAZAMET], the MIC90 in data set [1] was 15.4 µg/mL (≈ 46.8 µM). For the same compound, the inhibition at 0.5 µM in data set [2] was determined as 45%.

Broadly, the MIC90 is an inhibitory concentration at the 90% level, which refers to growth in some studies and to a panel of isolates in others. By inhibition is commonly meant the percentage by which the read-out fell short of the control. One may read the IC50 as the concentration needed to halve the response being measured.
